The source of these data is PubChem BioAssay AID540295 (The Scripps Research Institute Molecular Screening Center, 2011).

Among all 360,000 compounds or so, about 1,700 (0.47%) were called active. This is one part of a sample in which actives are shown more often than they occur.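 The calls were made as follows: active = inhibition above its plate's cutoff, the mean of tested wells on that plate plus 3 SD (cut at about 29% in these data); inactive = the rest.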

Sequence of Melanocortin receptor 4 (Homo sapiens) (P32245 whole entry, looked up): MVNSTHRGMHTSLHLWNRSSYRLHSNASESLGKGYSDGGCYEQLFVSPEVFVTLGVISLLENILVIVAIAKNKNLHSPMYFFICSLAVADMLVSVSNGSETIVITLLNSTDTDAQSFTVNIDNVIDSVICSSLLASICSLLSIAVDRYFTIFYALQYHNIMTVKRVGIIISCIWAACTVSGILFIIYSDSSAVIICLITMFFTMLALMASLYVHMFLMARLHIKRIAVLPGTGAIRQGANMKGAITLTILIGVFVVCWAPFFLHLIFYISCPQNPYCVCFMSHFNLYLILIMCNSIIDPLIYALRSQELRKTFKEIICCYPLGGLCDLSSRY

For this experiment, the target named is Melanocortin receptor 4 (Homo sapiens) (UniProt P32245). Briefly: blockers of MC4R Gs-cAMP response – cell-based, TR-FRET, antagonist arm of biased-ligand search, primary screen (AID 540295).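 Also: 0% = Melanotan II alone and 100% = Melanotan II plus saturating MCL0020.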 As to conditions: MC4R-expressing cells, MTII-stimulated cAMP, LANCE TR-FRET; at 6.5 µM; hits give high values. Summed up:
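System: U2OS-MC4R stable cell line; Technique: Eu-cAMP/anti-cAMP TR-FRET, emission 671 nm; Repeats: single well per compound; Also added: Melanotan II; Dosing: one concentration, 6.5 µM nominal; Schedule: 30-min compound, 1-h challenge, 1-h detection, room temperature.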
For orientation: In TR-FRET formats the signal depends on donor and acceptor labels being close together.
As a reminder, the inhibition is the drop in the measured response relative to a control, in per cent. As for `O=C(CSc1c2c(nc3ccc(Cl)cc13)CCCC2)NCc1ccco1`, the inhibition is 11.1% (inactive). The value for `C[C@H]([C@@H](O)[C@@H](O)[C@@H](C)C(C)(C)C)[C@H]1CC[C@H]2C3CC[C@H]4C[C@H](OS(=O)(=O)O)[C@@H](OS(=O)(=O)O)C[C@]4(C)[C@H]3CC[C@]12C` (stereo not given in full) was 9.52% (inactive); that for `CCc1nc2ccc(C(=O)N3CCC(O)(Cc4ccccc4)CC3)cn2c1N(C)C(=O)Cc1ccccc1` was 9.63% (inactive); that for `Cc1ccc(S(=O)(=O)CCC(=O)OCC(=O)N(C)Cc2ccccc2)cc1` was 33.6% (active). The value for `O=C(NCCc1c[nH]c2ccccc12)c1cc2ccccc2oc1=O` was -0.76% (inactive); that for `Cc1cccc(CN2CCC(CNC(=O)Nc3ccc(F)c(Cl)c3)CC2)c1` was 1.8% (inactive).

`CCn1c2ccccc2c2cc(NC(=O)C/C(C)=N/NC(=O)c3ccccc3N)ccc21`: the inhibition is 28.8% (active). The value for `CC(=O)Nc1ccc(S(=O)(=O)N2CCn3cccc3C2C)cc1` (stereo not given) was 1.62% (inactive); that for `CCn1c2ccccc2c2cc(NC(=S)N3CCOCC3)ccc21` was -0.62% (inactive); that for `Cc1ccc(C)c(NC2=NCC(=O)N2c2ccc3c(c2)OCCO3)c1` was -2.27% (inactive). In the case of `NC(=O)c1ccc(NC(=O)COC(=O)c2c3c(nc4ccccc24)/C(=C\c2ccc4c(c2)OCO4)CCC3)cc1`, the inhibition is -10% (inactive). Next, `COCCCNC(=O)/C(C#N)=C/c1c(N2CCCCCC2)nc2ccccn2c1=O`: 31% (active); `Cc1cccc(CS(=O)(=O)c2ncc(Cl)c(C(=O)Nc3ccc(F)cc3)n2)c1`: 12.4% (inactive); `Cc1ccc(Cl)cc1-c1ccc(/C=N/n2cnnc2)o1`: -0.99% (inactive). The value for `COc1ccc(-c2ccc(CCC(=O)O)n2NC(=O)c2ccc(C(C)(C)C)cc2)cc1` was 11.2% (inactive); that for `COc1ccc(NC(=O)CN2C(=O)NC(C)(c3ccccc3)C2=O)cn1` (stereo not given) was -0.87% (inactive). The value for `O=C(NCc1ccccc1)C1=C[C@@H](c2ccccc2)C[C@@H](OCCCCO)O1` was -12.3% (inactive); that for `COc1ccc(N2C(=O)C3C(C2=O)C(C(=O)c2ccccc2)N2CCCC32)cc1` (stereo not given) was 30.8% (active); that for `COc1ccc(N2C(=O)CC(N3CCC(C(N)=O)CC3)C2=O)cc1` (stereo not given) was 5.05% (inactive).

Consider `CC(=O)Nc1ccc(C=Cc2ccc([N+](=O)[O-])cc2)cc1`, for which the inhibition is 1.16% (inactive). Next, `COc1ccc(-n2nc(C(=O)Nc3cc(OC)c(OC)c(OC)c3)c3ccccc3c2=O)c(OC)c1`: 31.6% (active); `O=C(CN1CCc2ccccc21)NC(c1ccccc1)c1ccccc1`: 1.1% (inactive); `Cn1ccs/c1=N\S(=O)(=O)c1ccc(C(C)(C)C)cc1`: 8.67% (inactive).

With `CCN1CCN(C(=O)CN(C)S(=O)(=O)c2ccc(OC)cc2)CC1`, the inhibition is 9.54% (inactive). Next, `COc1ccc(-c2n[nH]c(C)c2-c2ccccc2OC)c(O)c1`: 29.1% (active). Turning to `CS/C(=C\C(=O)c1ccco1)Nc1ccccc1Cl`, the inhibition was 12.1% (inactive). Next, `Cc1c(Cl)cccc1NC(=O)NCc1ccc(C)n1C`: 5.07% (inactive); `CC[C@@H]1Cc2cc(O)ccc2C2=C1c1ccc(O)cc1C[C@H]2CC`: 10.4% (inactive); `CCOCc1nnc(NC(=O)CCS(=O)(=O)Cc2ccccc2)s1`: 4.21% (inactive). The value for `Cc1ccc(Sc2ccc(NC(=O)c3ccc(F)cc3)cc2C#N)cc1` was 33.5% (active); that for `Cc1nnc(SCC(=O)N2CCOCC2)[nH]c1=O` was 2.07% (inactive); that for `CCOC(=O)c1c(C(C#N)C#N)cc(C)nc1C` was 1.49% (inactive). The value for `CC(=O)Oc1ccc(-c2cccc(C(=O)N3CCCCC3)c2)cc1` was -4.05% (inactive); that for `CCCS(=O)(=O)NC(=O)C1(C)CCCN(C(=O)c2ccnc(Cl)c2)C1` (stereo not given) was -1.37% (inactive); that for `COCC(C)NC(=O)c1ccc(-n2nc(C(F)(F)F)cc2-c2cccs2)cc1` (stereo not given) was 11.7% (inactive).

With `COC(=O)C1=C(C)N(C)C(=O)NC1c1ccc([N+](=O)[O-])o1` (stereo not given), the inhibition was -8.39% (inactive).

In the case of `CN(c1ccccc1)S(=O)(=O)c1ccc(NC(=O)COc2ccccc2)cc1`, the inhibition was -6.55% (inactive). Next, `O=C(COC(=O)Cn1cnc2ccccc2c1=O)NCC12CC3CC(CC(C3)C1)C2`: 29.2% (active); `CN(C)CCN1CCN(c2cc(-c3cccc(Cl)c3)nc3ccnn23)CC1`: 3.3% (inactive). Next, `CN(C)C(=O)c1cccc(-c2cnc3c(NC=O)cc(-c4ccc(F)cc4)cn23)c1`: -2.24% (inactive); `CCOC(=O)N1CCN(C(=O)C2CCN(S(C)(=O)=O)CC2)CC1`: 3.32% (inactive). Turning to `O=C(NCCc1c[nH]c2ccccc12)c1cccc(Br)c1`, the inhibition was 31.5% (active).

For `C=CCn1c(SCC(=O)c2c(N)n(C)c(=O)n(C)c2=O)nc2sc(CC)cc2c1=O`, the inhibition is 8.69% (inactive). Next, `COc1ccc2sc(-c3ccc(S(C)(=O)=O)cc3)c(-c3ccc(C(N)=O)cc3)c2c1`: 35.3% (active); `O=C(Nc1ccccc1C(=O)N1CCCCCC1)c1ccccc1Cl`: 2.65% (inactive); `NC1=NC(=O)S/C1=C\c1ccc(O)cc1`: -45.1% (inactive). The value for `O=C(O)c1ccc2c(=O)n3c(nc2c1)/C(=C/c1ccc(Cl)c([N+](=O)[O-])c1)CC3` was 0.52% (inactive). The value for `CC1=NN(C(C)C)C(=O)C1` was 6.17% (inactive). Consider `Cc1ccc(C)c(S(=O)(=O)N2CCCOC2CNC(=O)C(=O)NC2CCCCC2)c1` (stereo not given), for which the inhibition is 4.1% (inactive).

Turning to `CCN1CCN(c2nc(Nc3cc(OC)ccc3OC)nc(Nc3cc(OC)ccc3OC)n2)CC1`, the inhibition is 12.3% (inactive). The value for `Cc1ccc(NS(=O)(=O)c2ccc(C)c(NC(=O)COc3ccc4ccccc4c3)c2)c(C)c1` was 31.4% (active); that for `O=C(Cc1ccccc1)Nc1c(C(=O)N2CCCCCC2)cnn1-c1ccccc1` was 1.13% (inactive). The value for `CCn1c2ccccc2c2cc(NC(=O)COC(=O)c3cc(S(=O)(=O)N4CCCCC4)ccc3Cl)ccc21` was -0.18% (inactive).

As for `CCc1nc2c(OCCOc3ccccc3)cccn2c1N(C)C(=O)c1cccs1`, the inhibition was -6.4% (inactive). On to `CN(CC(=O)NCC(c1ccccc1)N1CCCC1)S(=O)(=O)c1ccc(Cl)cc1` (stereo not given), for which the inhibition is -2.78% (inactive).

`NC(=O)COc1ccc(C23CC4CC(CC(C4)C2)C3)cc1`: the inhibition is -2.25% (inactive). Next, `Brc1c(CSc2nncc3ccccc23)nc2ccccn12`: 0.34% (inactive); `CC(=O)N(Cc1cccs1)C1CCOC(C)(C)C1` (stereo not given): -3.32% (inactive); `CCCCOc1ccc(C(=O)N/C(=C/C=C/c2ccccc2)C(=O)N2CCOCC2)cc1`: 3.43% (inactive). For the compound `COc1cccc(-c2cc(NC(C)=O)c3ncc(-c4cccc(C(C)=O)c4)n3c2)c1`, the inhibition was 8.07% (inactive).
